Laboratory results: ChEMBL document CHEMBL1177701, “Synthesis, biological evaluation, and structure-activity relationships of dithiolethiones as inducers of cytoprotective phase 2 enzymes” (J Med Chem, 2010)
Blank lines part the entries; values can stand above or below the compound they belong to. The source made the active and inactive calls. No cut-off for these calls is given here.

Key:
[1] = test system: Rattus norvegicus; assay: Ex vivo induction of NQO1 in Sprague-Dawley rat bladder at 7.5 umol/kg/day, po for 10 days measured on day 11 relative to control; type: functional
How it was run: (§1)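 Female Sprague-Dawley rats, 6 per group, gavaged with compound at 7.5 µmol/kg/day or soya oil for 10 days and killed on day 11. Bladder homogenized in ice-cold 0.2% Triton X-100 and cleared by centrifugation. NQO1 activity measured by the Ernster method, GST by the Habig method. Reported as treated/control mean ± SEM, ANOVA with Student-Newman-Keuls test.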

[2] = test system: Rattus norvegicus; assay: Ex vivo induction of GST in Sprague-Dawley rat bladder at 7.5 umol/kg/day, po for 10 days measured on day 11 relative to control; type: functional; how it was run: as §1
[3] = Dissociation constant, pKa of the compound; type: physicochemical
[4] = test system: Rattus norvegicus; assay: Ex vivo induction of NQO1 in Sprague-Dawley rat liver at 7.5 umol/kg/day, po for 10 days measured on day 11 relative to control; type: functional
How it was run: (§2)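 Organs taken from the same rats used for the bladder study: female Sprague-Dawley, compound at 7.5 µmol/kg/day by gavage or soya oil for 10 days, killed on day 11. GI contents rinsed out under cold water and tissues stored at −80°C. Homogenized in 0.2% Triton X-100 and centrifuged. Supernatant NQO1 activity measured by the Ernster method, expressed as treated/control.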

[5] = test system: Rattus norvegicus; assay: Ex vivo induction of NQO1 in Sprague-Dawley rat kidney at 7.5 umol/kg/day, po for 10 days measured on day 11 relative to control; type: functional; how it was run: as §2
[6] = test system: Rattus norvegicus; assay: Ex vivo induction of NQO1 in Sprague-Dawley rat lung at 7.5 umol/kg/day, po for 10 days measured on day 11 relative to control; type: functional; how it was run: as §2
[7] = test system: Rattus norvegicus; assay: Ex vivo induction of NQO1 in Sprague-Dawley rat duodenum at 7.5 umol/kg/day, po for 10 days measured on day 11 relative to control; type: functional; how it was run: as §2
[8] = test system: Rattus norvegicus; assay: Ex vivo induction of NQO1 in Sprague-Dawley rat jejunum at 7.5 umol/kg/day, po for 10 days measured on day 11 relative to control; type: functional; how it was run: as §2
[9] = test system: Rattus norvegicus; assay: Ex vivo induction of NQO1 in Sprague-Dawley rat ileum at 7.5 umol/kg/day, po for 10 days measured on day 11 relative to control; type: functional; how it was run: as §2
[10] = test system: Rattus norvegicus; assay: Ex vivo induction of NQO1 in Sprague-Dawley rat colon at 7.5 umol/kg/day, po for 10 days measured on day 11 relative to control; type: functional; how it was run: as §2
[11] = test system: Rattus norvegicus; assay: Ex vivo induction of NQO1 in Sprague-Dawley rat stomach at 7.5 umol/kg/day, po for 10 days measured on day 11 relative to control; type: functional; how it was run: as §2
[12] = test system: Rattus norvegicus; assay: Ex vivo induction GCL protein expression in Sprague-Dawley rat bladder at 7.5 umol/kg/day, po for 10 days measured on day 11 by Western blot analysis; type: functional, organism-based
How it was run: (§3)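 Female Sprague-Dawley rats, 3 per group, gavaged once daily with compound at 7.5 µmol/kg or soya oil vehicle for 10 days. Killed on day 11. Bladder homogenized in 10 mM Tris-HCl pH 7.4, 0.25 M sucrose, 1 mM PMSF, 1 µg/ml leupeptin. 25-40 µg protein run by SDS-PAGE, then Western blot, with GAPDH as loading control.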

[13] = test system: Rattus norvegicus; assay: Ex vivo induction GST-alpha protein expression in Sprague-Dawley rat bladder at 7.5 umol/kg/day, po for 10 days measured on day 11 by Western blot analysis; type: functional, organism-based; how it was run: as §3
[14] = test system: Rattus norvegicus; assay: Ex vivo induction GST-mu protein expression in Sprague-Dawley rat bladder at 7.5 umol/kg/day, po for 10 days measured on day 11 by Western blot analysis; type: functional, organism-based; how it was run: as §3
[15] = test system: Rattus norvegicus; assay: Ex vivo induction GST-pi protein expression in Sprague-Dawley rat bladder at 7.5 umol/kg/day, po for 10 days measured on day 11 by Western blot analysis; type: functional, organism-based; how it was run: as §3
[16] = test system: NBT2; assay: Induction of NQO1 protein expression in rat NBT2 cells after 24 hrs by Western blot analysis; type: functional, cell-based
How it was run: (§4)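 NBT-II rat bladder carcinoma cells grown in MEM with 10% FBS. Plated overnight, then exposed to compound at 25 or 50 µM for 24 h, with 0.1% DMSO final. Cells trypsinized, lysed with 1 mM PMSF and sonicated. 25-40 µg protein taken for Western blot, GAPDH as loading control. At least two experiments.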

[17] = test system: NBT2; assay: Induction of GST-mu protein expression in rat NBT2 cells after 24 hrs by Western blot analysis; type: functional, cell-based; how it was run: as §4
[18] = test system: NBT2; assay: Induction of GST-alpha protein expression in rat NBT2 cells after 24 hrs by Western blot analysis; type: functional, cell-based; how it was run: as §4
[19] = test system: NBT2; assay: Induction of GST-pi protein expression in rat NBT2 cells at 25 to 50 uM after 24 hrs by Western blot analysis; type: functional, cell-based; how it was run: as §4
[20] = test system: NBT2; assay: Induction of GCL protein expression in rat NBT2 cells at 25 to 50 uM after 24 hrs by Western blot analysis; type: functional, cell-based; how it was run: as §4
[21] = target: T1, Nuclear factor erythroid 2-related factor 2 (Rattus norvegicus) (UniProt O54968); assay: Induction of Nrf-mediated NQO1 protein expression in wild type rat NBT2 cells at 25 uM after 24 hrs Western blot analysis; type: functional, cell-based
T1 sequence (whole entry): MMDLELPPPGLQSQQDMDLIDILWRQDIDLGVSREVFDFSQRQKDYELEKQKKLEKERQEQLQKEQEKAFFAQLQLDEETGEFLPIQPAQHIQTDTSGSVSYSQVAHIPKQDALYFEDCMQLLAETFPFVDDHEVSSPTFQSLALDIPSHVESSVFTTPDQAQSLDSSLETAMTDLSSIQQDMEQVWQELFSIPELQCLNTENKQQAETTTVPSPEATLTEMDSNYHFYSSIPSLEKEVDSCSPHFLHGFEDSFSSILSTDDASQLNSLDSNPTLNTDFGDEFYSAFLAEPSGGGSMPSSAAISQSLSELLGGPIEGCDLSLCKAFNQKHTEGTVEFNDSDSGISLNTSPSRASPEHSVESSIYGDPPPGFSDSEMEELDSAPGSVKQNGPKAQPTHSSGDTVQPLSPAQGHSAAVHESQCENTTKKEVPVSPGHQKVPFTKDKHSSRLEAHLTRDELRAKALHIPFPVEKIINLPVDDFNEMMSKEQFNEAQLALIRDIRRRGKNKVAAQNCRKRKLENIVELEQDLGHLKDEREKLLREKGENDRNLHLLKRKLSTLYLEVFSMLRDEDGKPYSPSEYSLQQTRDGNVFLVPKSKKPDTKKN
How it was run: (§5)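 NBT-II cells transfected with Nrf2 stealth RNAi or control RNAi (0.584 nmol per dish, lipofectamine 2000) for 48 h. Then treated with compound at 25 µM or vehicle for 24 h, with 0.1% DMSO final. Lysates analyzed by Western blot for Nrf2, GCL, GST-α, GST-μ and NQO1, with GAPDH as loading control.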

[22] = test system: NBT2; assay: Induction of GCL protein expression in Nrf gene knockout rat NBT2 cells at 25 uM after 24 hrs Western blot analysis; type: functional, cell-based; how it was run: as §5
[23] = test system: NBT2; assay: Induction of GST-alpha protein expression in Nrf gene knockout rat NBT2 cells at 25 uM after 24 hrs Western blot analysis; type: functional, cell-based; how it was run: as §5
[24] = test system: NBT2; assay: Induction of GST-mu protein expression in Nrf gene knockout rat NBT2 cells at 25 uM after 24 hrs Western blot analysis; type: functional, cell-based; how it was run: as §5
[25] = test system: NBT2; assay: Induction of NQO1 protein expression in Nrf gene knockout rat NBT2 cells at 25 uM after 24 hrs Western blot analysis; type: functional, cell-based; how it was run: as §5
[26] = target: T1, Nuclear factor erythroid 2-related factor 2 (Rattus norvegicus); assay: Induction of Nrf in wild type rat NBT2 cells at 25 uM after 24 hrs Western blot analysis; type: functional, cell-based; how it was run: as §5
[27] = test system: NBT2; assay: Induction of Nrf protein expression in Nrf gene knockout rat NBT2 cells at 25 uM after 24 hrs Western blot analysis; type: functional, cell-based; how it was run: as §5
[28] = target: T1, Nuclear factor erythroid 2-related factor 2 (Rattus norvegicus); assay: Induction of Nrf-mediated GCL protein expression in wild type rat NBT2 cells at 25 uM after 24 hrs Western blot analysis; type: functional, cell-based; how it was run: as §5
[29] = target: T1, Nuclear factor erythroid 2-related factor 2 (Rattus norvegicus); assay: Induction of Nrf-mediated GST-alpha protein expression in wild type rat NBT2 cells at 25 uM after 24 hrs Western blot analysis; type: functional, cell-based; how it was run: as §5
[30] = target: T1, Nuclear factor erythroid 2-related factor 2 (Rattus norvegicus); assay: Induction of Nrf-mediated GST-mu protein expression in wild type rat NBT2 cells at 25 uM after 24 hrs Western blot analysis; type: functional, cell-based; how it was run: as §5

Structure (SMILES): Oc1ccc(-c2cc(=S)ss2)cc1
- fold change (FC) [1]: 1.02
- fold change (FC) [2]: 0.95

- pKa [3]: 2.8
Structure (SMILES): O=C(O)c1cssc1=S
- fold change (FC) [1]: 3.69
- fold change (FC) [2]: 2.11

Structure (SMILES): S=c1ssc2c1CCCCCC2
- fold change (FC) [1]: 1.08
- fold change (FC) [2]: 1.11

Structure (SMILES): O=c1ssc2c1CCC2
- fold change (FC) [1]: 1.24
- fold change (FC) [2]: 1.11

Structure (SMILES): COC(=O)C1CCc2c1ssc2=S (stereo not given)
- fold change (FC) [4]: 1.1
- fold change (FC) [5]: 1.76
- fold change (FC) [6]: 1.08
- fold change (FC) [7]: 1.14
- fold change (FC) [8]: 1.11
- fold change (FC) [9]: 1.07
- fold change (FC) [10]: 1.07
- fold change (FC) [1]: 4.39
- fold change (FC) [2]: 2.31
- fold change (FC) [11]: 1.98

Structure (SMILES): S=c1ssc(S)c1-c1ccccc1
- fold change (FC) [1]: 1.11
- fold change (FC) [2]: 1.03

- Activity [21]: Active
- Activity [26]: Active
- Activity [28]: Active
- Activity [29]: Active
- Activity [30]: Active
Structure (SMILES): COC(=O)c1cssc1=S
- Activity [12]: Active
- Activity [13]: Active
- Activity [14]: Active
- Activity [15]: inactive
- Activity [16]: Dose-dependent effect
- Activity [17]: Dose-dependent effect
- Activity [18]: Dose-dependent effect
- Activity [19]: inactive
- Activity [20]: Active
- fold change (FC) [4]: 1.07
- fold change (FC) [5]: 1.45
- fold change (FC) [6]: 1.07
- fold change (FC) [7]: 1.17
- fold change (FC) [8]: 1.13
- fold change (FC) [9]: 0.95
- fold change (FC) [10]: 0.89
- fold change (FC) [1]: 5.05
- fold change (FC) [2]: 2.69
- fold change (FC) [11]: 2.36
- Activity [22]: inactive
- Activity [23]: inactive
- Activity [24]: inactive
- Activity [25]: inactive
- Activity [27]: inactive
